Values after ≈ are worked out from the molar mass of the structure shown. Active and inactive are the calls of the source. The calls are words filed in the database; no cut-off is given here.
Assays:
[1] = target: T1, Adenosine receptor A1 (Homo sapiens, UniProt P30542); test: Displacement of radioligand from human recombinant adenosine A1 receptor at 21 degC after 90 mins by cell-based microplate scintillation counting
T1 sequence (P30542 whole entry): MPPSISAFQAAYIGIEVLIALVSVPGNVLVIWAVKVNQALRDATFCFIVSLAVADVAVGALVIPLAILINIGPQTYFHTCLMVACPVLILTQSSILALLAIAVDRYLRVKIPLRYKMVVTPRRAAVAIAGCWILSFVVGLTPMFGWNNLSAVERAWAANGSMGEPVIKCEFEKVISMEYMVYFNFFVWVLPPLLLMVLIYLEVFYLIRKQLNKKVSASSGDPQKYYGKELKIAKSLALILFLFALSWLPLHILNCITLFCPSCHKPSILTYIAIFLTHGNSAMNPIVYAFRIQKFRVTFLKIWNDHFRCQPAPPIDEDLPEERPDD

[2] = target: T2, Adenosine receptor A2b (Homo sapiens, UniProt P29275); test: Displacement of radioligand from human recombinant adenosine A2B receptor at 21 degC after 60 mins by cell-based microplate scintillation counting
T2 sequence (P29275 whole entry): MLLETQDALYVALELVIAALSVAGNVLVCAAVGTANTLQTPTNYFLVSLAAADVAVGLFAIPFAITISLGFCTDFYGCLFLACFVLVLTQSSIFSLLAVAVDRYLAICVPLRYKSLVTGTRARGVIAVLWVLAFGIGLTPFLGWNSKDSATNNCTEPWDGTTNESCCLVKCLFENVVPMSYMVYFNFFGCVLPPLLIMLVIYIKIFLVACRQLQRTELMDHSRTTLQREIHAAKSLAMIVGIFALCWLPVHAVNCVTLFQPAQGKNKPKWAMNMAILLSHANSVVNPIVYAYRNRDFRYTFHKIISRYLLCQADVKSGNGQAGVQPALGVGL

[3] = target: T3, Adenosine receptor A3 (Homo sapiens, UniProt P0DMS8); test: Displacement of radioligand from human recombinant adenosine A3 receptor at 21 degC after 60 mins by cell-based microplate scintillation counting
T3 sequence (P0DMS8 whole entry): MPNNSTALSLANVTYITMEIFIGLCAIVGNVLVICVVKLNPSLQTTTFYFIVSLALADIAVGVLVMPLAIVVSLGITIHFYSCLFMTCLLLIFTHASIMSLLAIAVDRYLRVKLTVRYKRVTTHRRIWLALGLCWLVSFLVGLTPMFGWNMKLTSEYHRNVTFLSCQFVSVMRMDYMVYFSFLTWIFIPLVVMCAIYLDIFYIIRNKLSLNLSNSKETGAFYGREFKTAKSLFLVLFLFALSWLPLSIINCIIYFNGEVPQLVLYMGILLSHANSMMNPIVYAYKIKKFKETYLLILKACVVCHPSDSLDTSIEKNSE

[4] = system: Mus musculus; test: Reversal of haloperidol-induced hypolocomotion in po dosed TO mouse assessed as minimal effective dose administered 15 mins prior to testing done for 60 mins; assay type: functional; conditions: read-out: MED
Method in brief: (§1)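 Haloperidol (0.2 mg/kg ip) used to induce hypolocomotion; antagonist given orally over 0.01-10 mg/kg in mouse and rat; activity scored as time spent active during a 60 min session; p < 0.05 versus vehicle (+haloperidol) control; minimal effective dose taken as lowest active dose.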

[5] = system: Rattus norvegicus; test: Reversal of haloperidol-induced hypolocomotion in po dosed Sprague-Dawley rat assessed as minimal effective dose administered 120 mins prior to testing done for 60 mins; assay type: functional; conditions: read-out: MED; method in brief: as §1
[6] = system: Mus musculus; test: Increase in locomotor activity in mouse at 100 mg/kg administered for 4 days; assay type: functional, organism-based; parameters: dose 100 mg/kg
[7] = target: T4, Adenosine receptor A2a (Homo sapiens, UniProt P29274); conditions: CHO-K1
T4 sequence (P29274 whole entry): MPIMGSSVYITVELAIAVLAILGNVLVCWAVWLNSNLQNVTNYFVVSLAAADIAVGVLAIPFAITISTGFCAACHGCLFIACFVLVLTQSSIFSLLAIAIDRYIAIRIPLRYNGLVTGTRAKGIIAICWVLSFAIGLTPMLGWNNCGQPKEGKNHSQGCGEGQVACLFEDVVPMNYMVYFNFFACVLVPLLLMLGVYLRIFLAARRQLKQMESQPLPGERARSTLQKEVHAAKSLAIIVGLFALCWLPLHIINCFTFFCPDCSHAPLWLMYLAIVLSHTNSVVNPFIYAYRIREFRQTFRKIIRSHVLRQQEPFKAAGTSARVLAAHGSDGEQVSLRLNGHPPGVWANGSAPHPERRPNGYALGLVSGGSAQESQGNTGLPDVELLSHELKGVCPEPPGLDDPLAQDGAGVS

[8] = target: T5, Adenosine receptor A1 (Homo sapiens) (UniProt P30542); conditions: CHO-K1
T5 sequence (whole entry): T1 sequence (P30542 whole entry)

[9] = target: T6, Adenosine receptor A2b (Homo sapiens) (UniProt P29275); conditions: CHO-K1
T6 sequence (whole entry): T2 sequence (P29275 whole entry)

[10] = target: T7, Adenosine receptor A3 (Homo sapiens) (UniProt P0DMS8); conditions: CHO-K1
T7 sequence (whole entry): T3 sequence (P0DMS8 whole entry)

[11] = target: T4, Adenosine receptor A2a; test: Displacement of radioligand from human recombinant adenosine A2A receptor at 21 degC after 90 mins by cell-based microplate scintillation counting
[12] = system: Mus musculus; test: Reversal of haloperidol-induced hypolocomotion in TO mouse assessed as time spent for locomotor activity at 1 mg/kg, po administered 15 mins prior to testing done for 60 mins; assay type: functional, organism-based; parameters: dose 1 mg/kg; method in brief: as §1
[13] = system: Mus musculus; test: Reversal of haloperidol-induced hypolocomotion in TO mouse assessed as time spent for locomotor activity at 30 mg/kg, po administered 15 mins prior and measured for 60 mins; assay type: functional, organism-based; parameters: dose 30 mg/kg
[14] = system: Rattus norvegicus; test: Reversal of haloperidol-induced hypolocomotion in Sprague-Dawley rat assessed as time spent for locomotor activity at 30 mg/kg, po administered 120 mins prior and measured for 60 mins; assay type: functional, organism-based; parameters: dose 30 mg/kg
[15] = system: Liver microsomes; test: Metabolic stability in rat liver microsomes after 30 mins; assay type: ADME, Microsome; conditions: 0.5 h
Method in brief: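 Turnover by rodent liver microsomes measured as percent turnover after 30 min.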

[16] = Aqueous solubility in phosphate buffered saline; assay type: physicochemical
[17] = system: Mus musculus; test: Reversal of haloperidol-induced hypolocomotion in po dosed TO mouse assessed as time spent for locomotor activity administered 120 mins prior to testing done for 60 mins; assay type: functional, organism-based; method in brief: as §1
[18] = system: Rattus norvegicus; test: Reversal of haloperidol-induced hypolocomotion in po dosed Sprague-Dawley rat assessed as time spent for locomotor activity administered 15 mins prior to testing done for 60 mins; assay type: functional, organism-based; method in brief: as §1

Compound | Ki [1] [nM] | Ki [2] [nM] | Ki [3] [nM] | minimal effective dose [4] [mg/kg] | minimal effective dose [5] [mg/kg] | Ki [11] [nM] | other results
Nc1nc(-c2ccco2)c2nnn(Cc3ccccc3N)c2n1 | 63 | 123 | 302 | 10 | 10 | – | –
Cc1cc(Cn2nnc3c(-c4ccco4)nc(N)nc32)ccc1N | – | – | – | – | – | – | Activity [6]: Active; KA [7]: 0.58 nM; KA [8]: 95 nM; KA [9]: 31 nM; KA [10]: 1500 nM
Nc1nc(-c2ccco2)c2nnn(Cc3cccs3)c2n1 | 117 | 88 | 123 | 30 | 30 | 2.3 | –
Nc1ccc(Cn2nnc3c(-c4ccco4)nc(N)nc32)cc1 | 190 | 46 | 752 | – | – | 1.5 | Activity [12]: Active
CC(C)N(C)C(=O)c1cccc(Cn2nnc3c(-c4ccco4)nc(N)nc32)c1 | 1130 | 937 | 2470 | – | – | 22 | Activity [13]: inactive; Activity [14]: inactive; Stability [15]: Stable; solubility [16]: 30 µM (≈ 11.7 µg/mL)
CNc1ccc(Cn2nnc3c(-c4ccco4)nc(N)nc32)cc1 | 40 | 181 | 636 | – | – | 1.6 | Activity [12]: Active
Nc1nc(-c2ccco2)c2nnn(Cc3ccsc3)c2n1 | 78 | 164 | 136 | – | – | 1.9 | Activity [17]: inactive; Activity [18]: inactive
Cc1ccc(-c2nc(N)nc3c2nnn3Cc2ccccc2F)o1 | 19 | 6 | 260 | 3 | 3 | 2.1 | Activity [13]: inactive; Activity [14]: inactive; Stability [15]: Stable; solubility [16]: 30 µM (≈ 9.73 µg/mL)
Nc1nc(-c2ccco2)c2nnn(Cc3cccnc3)c2n1 | 931 | 225 | 1020 | – | – | 14.5 | Activity [17]: inactive; Activity [18]: inactive

From ChEMBL document CHEMBL1139344, “Antagonists of the human A(2A) adenosine receptor. 4. Design, synthesis, and preclinical evaluation of 7-aryltriazolo[4,5-d]pyrimidines” (J Med Chem, 2009)
